Granule exo inh = LAMP-1 surface exposure blockers, TALL-104 cells – cell-based, flow cytometry, MLPCN library, primary screen | AID 651702, 2012 | inhibition, % at 10 µM | actives 0.66% (n = 360,000) | TALL-104 LAMP-1 surface exposure; cells stimulated with thapsigargin and PMA;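 active means inhibition above about 55%, limit read from the data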
ABCB6 inh MLPCN = ABCB6 transporter inhibitors, primary screen, K562-ABCB6 cells, flow cytometry, MLPCN library. K562-ABCB6 porphyrin accumulation, 1 h; hits give low values. actives 0.19% (n = 360,000). ATP-binding cassette sub-family B member 6 (Homo sapiens), Q9NP58. fluorescence ratio to DMSO, % at 10 µM. AID 602162, 2011;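 active means fluorescence ratio to DMSO below 75%, the collection mean minus 3 SD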;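 further: signal is porphyrin accumulated inside mitochondria; 100% equals median channel fluorescence of DMSO control wells; lower ratio means ABCB6 inhibition with less porphyrin fluorescence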
DAGLB inhibitor = DAGLB lipase inhibitors, primary screen, biochemical, fluorescence, HTS | inhibition, % at 5.17 µM | AID 504411, 2011 | HEK293T DAGLB membrane lysate, EnzChek fluorogenic substrate | actives 0.059% (n = 340,000) | Diacylglycerol lipase-beta (Homo sapiens), Q8NCG7; in the data active means inhibition above about 34%;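 further: 0% = enzyme with vehicle and 100% = wells lacking enzyme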
VLA-4 inh = inhibition in human VLA-4 binding assay, primary screen, VLA-4 allosteric modulator project, MLPCN library, flow cytometry, VLA-4 expressing cells. Integrin alpha-4 (Homo sapiens), P13612. ligand binding flow cytometry. inhibition, % (about 7 µM as worked out from the volumes in the protocol). actives 0.2% (n = 330,000); in the data active means inhibition above about 50%
FGF22 binding = binders of human FGF22 protein, primary screen, FGF22 synaptogenesis inhibitor project, biophysical, thermal shift, single point; Fibroblast growth factor 22 (Homo sapiens), Q9HCT0; activity (Tm shift, normalised), % at 9.99 µM; actives 1.5% (n = 340,000); recombinant FGF22 thermal shift, SYPRO orange fluorescence; percent of sucrose octasulfate shift, DMSO zero;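 active means mean Tm shift, scaled 0 neutral to 100 positive control, at about 1.3% or above, every replicate too, limit read from the data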
MT1-MMP act inh = blockers of MT1-MMP proenzyme processing, primary screen, HT1080 RFP-PRO-GFP cells, GFP/RFP fluorescence; Matrix metalloproteinase-14 (Homo sapiens), P50281; GFP/RFP ratio fluorescence, overnight; percent of plate control window, DMSO zero; GFP/RFP ratio change, % at 20 µM; actives 0.061% (n = 360,000); AID 651647, 2012;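 active means GFP/RFP ratio change of at least 30% with cell ATP level not reduced by more than half and red fluorescence within 50% of control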
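Test system: HT1080 cells expressing an RFP-PRO-GFP fluorescent reporter construct / Compound dosing: single-point 20 µM compound, 1% DMSO / Schedule: cells overnight before dosing, compound overnight, 37 °C, 5% CO2 / Evaluation: GFP/RFP fluorescence ratio / Control set: DMSO and RFP-L50D-GFP cell wells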
Exocytosis CP01 = inhibitors of lytic granule exocytosis, confirmation, TALL-104 cells, flow cytometry, Cherry Pick01 | shares compounds with Granule exo inh | LAMP-1 externalization; stimulated with PMA plus thapsigargin | inhibition, % at 10 µM | actives 11% (n = 1,500); in the data active means inhibition above about 60%;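 further: 0% = stimulated vehicle wells and 100% = unstimulated wells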
* = called active by the depositor; . = no result given. A selection: hits, their analogues and other compounds. The true share with any hit is near 2%.

SMILES	Granule exo inh	ABCB6 inh MLPCN	DAGLB inhibitor	VLA-4 inh	FGF22 binding	MT1-MMP act inh	Exocytosis CP01
C[C@@H]1CN([C@H](C)CO)C(=O)c2cc(NC(=O)CCCN(C)C)ccc2O[C@H]1CN(C)S(C)(=O)=O	.	.	.	.	0	.	.
Cc1ccc(S(=O)(=O)Nc2ccc3c(c2)C(=O)N([C@H](C)CO)C[C@@H](C)[C@H](CN(C)S(=O)(=O)c2cn(C)cn2)OCCCC[C@@H](C)O3)cc1	.	.	.	.	0	.	.
C[C@@H]1CCCCO[C@H](CN(C)S(=O)(=O)c2ccc(Cl)cc2)[C@H](C)CN([C@H](C)CO)C(=O)c2cc(NC(=O)CCC(F)(F)F)ccc2O1	.	.	.	.	0	.	.
CC1CCCC(NC(=O)COC(=O)[C@@H](NC(=O)c2ccc(F)cc2)C(C)C)C1C (stereo not given in full)	12	99	1	-6	1	-4	.
Cc1ccc(C)c(S(=O)(=O)/N=C2\C=C(NS(=O)(=O)c3ccccc3)C(=O)c3ccccc32)c1	30	99	28	-3	0	23	.
Cc1c(C(=O)OCC(=O)Nc2cccc(S(N)(=O)=O)c2)oc2c1ccc1ccccc12	88*	97	-1	-2	0	-2	93*
CN1c2ccc(C#Cc3cccnc3)cc2[C@H]2[C@H](CCN2S(=O)(=O)c2ccc(F)cc2)[C@@H]1CO	.	.	.	.	0	.	.
O=C(NCC[C@@H]1CC[C@H](NS(=O)(=O)c2cccc(F)c2)[C@H](CO)O1)C1CCCC1	.	.	.	.	0	.	.
CCc1nc2ccc(C(=O)NC3CCN(Cc4ccccc4)CC3)cn2c1N(C)Cc1cc2ccccc2s1	59*	99	.	.	0	-4	65*
COc1ccc(C(=O)C2CCCN(Cc3cccn3-c3ccc(Cl)cn3)C2)c(OC)c1 (stereo not given)	68*	98	1	9	0	-7	-1
C[C@@H]1CN([C@@H](C)CO)C(=O)c2cc(NC(=O)Nc3ccc(F)cc3)ccc2O[C@@H](C)CCCCO[C@@H]1CN(C)Cc1ccccc1	.	.	.	.	0	.	.
COc1cccc(OC)c1OCCN1CCN(C(c2ccccc2)c2ccccc2)CC1	62*	90	-5	2	0	-4	-10
CC(C)(C)n1nnnc1C(c1cccs1)N(Cc1ccccc1)Cc1ccco1 (stereo not given)	78*	92	-12	1	.	-2	-12
COc1cc2c(C(=O)NCCCOC(C)C)cn(CC(C)C)c(=O)c2cc1OC	3	95	-2	1	.	-3	.
S=c1[nH]nc(-c2cc(-c3ccccc3)n[nH]2)n1/N=C/c1ccccc1	3	97	0	7	0	7	.
Cc1cc(C)cc(N=c2c([N+](=O)[O-])nn(-c3ccc4c(c3)OCCO4)n2O)c1	-16	99	13	9	0	-12	.
Cc1nc(SCc2nc3ccc([N+](=O)[O-])cc3[nH]2)c2oc3ccccc3c2n1	93*	83	1	-14	0	14	-14
C[C@]12CCC(=O)N1CCc1c2[nH]c2ccccc12	.	.	.	.	0	.	.
COc1cc(C(=O)Nc2ccc(S(=O)(=O)N3CCOCC3)cc2)c([N+](=O)[O-])cc1OC	74*	100	-1	25	0	5	-4
O=C(Oc1ccc(Cl)c(Cl)c1)C1=CC=CN2CCS(=O)(=O)N=C12	-2	99	1	4	0	2	.
O=C(NC1CC1)c1cccc(Nc2ccc(-c3ccc4c(c3)OCCO4)nn2)c1	71*	98	0	-17	.	0	3
Fc1cccc(Cc2c(-c3ccco3)nc3ccc(Br)cn23)c1	59*	100	.	.	40	-6	-1
C[C@H](CO)N1C[C@H](C)[C@@H](CN(C)C)Oc2ccc(NC(=O)NC3CCCCC3)cc2C1=O	.	.	.	.	0	.	.
c1ccc2c(NCCc3c[nH]c4ccccc34)c3ccccc3nc2c1	72*	89	0	11	0	5	-5
CC1(C(=O)OCC(=O)Nc2nc(-c3ccc(F)c(F)c3)cs2)CC1(Cl)Cl (stereo not given)	92*	95	-6	5	0	1	101*
SMILES	Granule exo inh	ABCB6 inh MLPCN	DAGLB inhibitor	VLA-4 inh	FGF22 binding	MT1-MMP act inh	Exocytosis CP01
Cc1nn(C)cc1NC(=O)c1cc2nc(-c3ccco3)cc(C(F)(F)F)n2n1	-3	99	2	-2	42	2	.
COc1ccc(CN2CCc3c([nH]c4ccccc34)C2)c(OC)c1C	56*	96	0	1	0	-5	-12
COc1ccccc1NC(=O)CNC(c1ccccc1)c1ccccc1	77*	95	-5	4	0	-4	-12
COc1cc(/C=N/NC(=O)c2ccccc2O)ccc1OCC(=O)Nc1ccccc1	3	96	-5	-4	0	2	.
CCN1CCN(CCNC(=O)c2ccc(/C=C3/Sc4ccccc4N(Cc4cccc(Cl)c4)C3=O)cc2)CC1	79*	96	2	-8	0	-3	55
OC(CNCC(c1ccc(Cl)cc1Cl)c1c[nH]c2ccccc12)c1ccccc1 (stereo not given)	100*	102	-13	15	0	-16	88*
COc1ccc(S(=O)(=O)c2c(O)cc(C)c(NS(=O)(=O)c3ccccc3)c2C)cc1	70*	101	0	-2	0	0	-5
COc1ccc(CN2CCCC(N3CCN(c4cccc(Cl)c4)CC3)C2)cc1OC (stereo not given)	67*	97	1	-2	-1	1	-15
COc1cc(C)ccc1OCc1cc(C(=O)N2CCC(c3ccc(F)cc3)C2)no1 (stereo not given)	77*	97	-1	-4	0	0	-3
Clc1ccc(-c2noc3c2-c2nc(Cc4cccc5ccccc45)sc2CC3)cc1	74*	95	-4	3	0	3	-13
Cc1ccccc1CN1CCc2cc([N+](=O)[O-])ccc21	115*	99	-1	-1	0	1	-1
CO[C@@H]1CN(C)C(=O)c2ccc(NC(=O)C3CCCCC3)cc2OC[C@H](C)NC[C@H]1C	.	.	.	.	0	.	.
O=C(COC(=O)/C=C/c1ccc([N+](=O)[O-])cc1)NCc1ccco1	-8	98	-1	5	0	1	.

Bioassay records deposited in PubChem BioAssay by several laboratories.
